Data from publication PMC3565245 (Current Chemical Genomics, 2012).
Counter-ions that a name gives are not always drawn. Like-named read-outs stand apart in the source and are kept apart here. Values belong to the molecule of their own block, whether it stands above or below them.

Legend:
[1] = target: T1, Giardia lamblia carbamate kinase (glCK) (Giardia intestinalis, UniProt A8BB85); assay: Luminescence-based carbamate kinase assay in 1536-well format; format: biochemical; conditions: for Efficacy (% Inhibition): maximal response of the fitted curve, luminescence assay
T1 sequence (A8BB85 1-316): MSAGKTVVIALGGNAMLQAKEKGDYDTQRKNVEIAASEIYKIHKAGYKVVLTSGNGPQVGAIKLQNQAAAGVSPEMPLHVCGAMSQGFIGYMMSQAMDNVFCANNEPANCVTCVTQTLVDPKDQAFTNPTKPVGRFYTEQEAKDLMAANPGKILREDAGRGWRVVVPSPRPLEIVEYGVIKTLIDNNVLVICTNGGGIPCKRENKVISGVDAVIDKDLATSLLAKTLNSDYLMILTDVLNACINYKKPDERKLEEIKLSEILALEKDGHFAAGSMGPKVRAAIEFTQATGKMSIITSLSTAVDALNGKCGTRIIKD
Outline: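 Reaction was started with ADP/carbamoyl phosphate (final 150 µM) plus ATPLite and run 20 min at room temperature before the luminescence read. Data were normalized to DMSO and no-enzyme wells, pattern-corrected, and Hill-fitted for IC50 and efficacy.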

glCK = target: T2, glCK (Giardia intestinalis, UniProt A8BB85); assay: Absorbance-based carbamate kinase assay; format: biochemical, Giardia lamblia
T2 sequence (A8BB85 1-316): T1 sequence (A8BB85 1-316)
Outline: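 Coupled absorbance assay at room temperature. glCK in 20 mM Tris-HCl pH 7.5 was preincubated 15 min with test compound (final 0.002, 0.02, 0.2, 1, 2, 20, 200 μM; enzyme final 5 nM). It was then added to substrate mix (ADP, carbamoyl phosphate, final 40 µM; 30 mM MgCl2, glucose, NADP, hexokinase, G6P dehydrogenase). NADPH was followed at 340 nm, and IC50 was derived from initial velocities.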

Giardia infection = conditions: cited from earlier work
Giardia = conditions: maximum screening concentration of 38.3 µM; cited from earlier work
giardiasis = giardiasis standard of care; cited from earlier work
[2] = substrate: Nc1ncnc2c1ncn2[C@@H]1O[C@H](COP(=O)(O)OP(=O)(O)O)[C@@H](O)[C@H]1O; assay: Steady-state kinetics of glCK, luminescence assay in 384-well format; format: biochemical, Giardia lamblia; conditions: other: room temperature, substrate of glCK; pH 8.0
[3] = IC50 Luminescence Assay, Table 3, secondary assay comparison

Molecule: Oc1cc2c(cc1O)[C@H]1c3ccccc3CN[C@@H]1CC2 (racemic) [Dihydrexidine hydrochloride]
Efficacy (% Inhibition) [1]: 82.9%

Molecule: O=C1C2CC=CCC2C(=O)N1SC(Cl)(Cl)Cl (stereo not drawn) [Captan]
IC50 (glCK): 470 nM
IC50 [1, 3]: 2590 nM
Efficacy (% Inhibition) [1]: 88.6%

Molecule: N.N.[Cl][Pt][Cl] [Cisplatin]
Efficacy (% Inhibition) [1]: 88.2%

Molecule: O=C(O)c1cc(O)c(O)c(O)c1 [Gallic acid]
IC50 (glCK): 11400 nM
IC50 [1, 3]: 650 nM
Efficacy (% Inhibition) [1]: 89.2%

Molecule: O=C([O-])c1ccccc1-c1c2cc(Br)c(=O)cc-2oc2[c]([Hg+])c([O-])c(Br)cc12.[Na+].[Na+].[OH-] [Mercurochrome]
IC50 (glCK; read-out: IC50 Absorbance Assay, 5 nM glCK, inhibitor up to 200 μM): 220 nM
Efficacy (% Inhibition) [1]: 93.8%
IC50 ([1]; read-out: IC50 Luminescence Assay, Table 3, secondary assay comparison): 2060 nM

Molecule: CN(C)C(=S)SSC(=S)N(C)C [Thiram]
anti-giardial activities in a mouse model (Giardia infection): anti-giardial activities
IC50 (glCK): 640 nM
IC50 ([1]; IC50, values of the running text, chelator class): 4100 nM
IC50 [1, 3]: 4110 nM
Efficacy (% Inhibition) [1]: 92.3%
activity in Giardia killing screen (>30% reduction in ATP content) (Giardia): active

Molecule: Cc1ncc([N+](=O)[O-])n1CCO [metronidazole]
single course cure rates (giardiasis): 80–95%

Molecule: CCS(=O)(=O)CCn1c([N+](=O)[O-])cnc1C [tinidazole]
single course cure rates (giardiasis): 80–95%

B1: glCK (Giardia lamblia ATCC 50803) (protein)
chain: T1 sequence (A8BB85 1-316)
Km [2]: 58.3 ± 2.4 µM

Now from value to molecule, other results behind:

IC50 (glCK): 11700 nM
IC50 [1, 3]: 6510 nM
Efficacy (% Inhibition) [1]: 80.2%
Molecule: O=C(O)Cc1ccc(O)c(O)c1 [3,4-Dihydroxyphenylacetic acid]

IC50 (glCK): > 200000 nM
IC50 [1, 3]: 16300 nM
Efficacy (% Inhibition) [1]: 83.6%
Molecule: CC(C)(C)C(=O)OCOP(=O)(COCCn1cnc2c(N)ncnc21)OCOC(=O)C(C)(C)C [Adefovir dipivoxil]

IC50 (glCK): > 200000 nM
IC50 [1, 3]: 3260 nM
Efficacy (% Inhibition) [1]: 89.4%
Molecule: CN1CCc2cccc3c2[C@H]1Cc1ccc(O)c(O)c1-3 [Apomorphine hydrochloride hemihydrate]

Efficacy (% Inhibition) [1]: 81.2%
Molecule: OC[C@H]1O[C@H]([S-])[C@H](O)[C@@H](O)[C@@H]1O.[Au+] [Aurothioglucose]

Efficacy (% Inhibition) [1]: 82.3%
Molecule: CCOC(=S)SSC(=S)OCC [Bis(ethylxanthogen)]

IC50 (glCK): > 200000 nM
IC50 [1, 3]: 5800 nM
Efficacy (% Inhibition) [1]: 79.4%
Molecule: C[C@@](Cc1ccc(O)c(O)c1)(NN)C(=O)O [Carbidopa]

IC50 (glCK): 1390 nM
IC50 [1, 3]: 580 nM
Efficacy (% Inhibition) [1]: 90.5%
Molecule: CCN(CC)C(=S)SSC(=S)N(CC)CC [Disulfiram]
anti-giardial activities in a mouse model (Giardia infection): anti-giardial activities
activity in Giardia killing screen (>30% reduction in ATP content) (Giardia): active

Efficacy (% Inhibition) [1]: 77.7%
Molecule: CCN(CC)C(=S)S [Ditiocarb]
activity in Giardia killing screen (>30% reduction in ATP content) (Giardia): active

Efficacy (% Inhibition) [1]: 84.5%
Molecule: Oc1ccc(C2CNCCc3c2cc(O)c(O)c3Cl)cc1 (stereo not drawn) [Fenoldopam]

IC50 (glCK): 2700 nM
IC50 [1, 3]: 16300 nM
Efficacy (% Inhibition) [1]: 77.4%
Molecule: Oc1cccc(O)c1O [Pyrogallol]

IC50 (glCK): 540 nM
IC50 [1, 3]: 650 nM
Efficacy (% Inhibition) [1]: 85.5%
Molecule: O=C(O)[C@@H](S)[C@@H](S)C(=O)O [Succimer]
